From ChEMBL document CHEMBL1811814, “Synthesis and evaluation of indole, pyrazole, chromone and pyrimidine based conjugates for tumor growth inhibitory activities--development of highly efficacious cytotoxic agents” (Eur J Med Chem, 2010)

Legend:
Assay type in all cases: functional
U-251 [1] = experiment: Growth inhibition of human U251 cells
A498 = experiment: Growth inhibition of human A498 cells assessed tumor cell growth at 10^-5 M; parameters: scale not given: the % may be the effect or the level left
Procedure, shortened: (§1)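 NCI 60-human-tumor-cell-line panel screen. Each compound was tested at a single concentration of 10^-5 M, and percent growth of tumor cells was recorded for each cell line. Growth inhibition was expressed from these percent-growth values.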

OVCAR-4 = experiment: Growth inhibition of human OVCAR4 cells assessed tumor cell growth at 10^-5 M; parameters: scale not given: the % may be the effect or the level left; procedure, shortened: as §1
MDA-MB-231 = experiment: Growth inhibition of human MDA-MB-231 cells assessed tumor cell growth at 10^-5 M; parameters: scale not given: the % may be the effect or the level left; procedure, shortened: as §1
Malme-3M [2] = experiment: Growth inhibition of human MALME-3M cells
HOP-62 = experiment: Growth inhibition of human HOP62 cells
MOLT-4 = experiment: Growth inhibition of human MOLT4 cells assessed tumor cell growth at 10^-5 M; parameters: scale not given: the % may be the effect or the level left; procedure, shortened: as §1
IGROV-1 = experiment: Growth inhibition of human IGROV1 cells
Procedure, shortened: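 Follow-up panel testing at five concentrations (10^-4, 10^-5, 10^-6, 10^-7 and 10^-8 M) across the 60 human tumor cell lines. GI50 was obtained for each line from the concentration-response data, with the panel average GI50 also reported.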

OVCAR-5 [3] = experiment: Growth inhibition of human OVCAR5 cells assessed tumor cell growth at 10^-5 M; parameters: scale not given: the % may be the effect or the level left; procedure, shortened: as §1
NCI-H522 = experiment: Growth inhibition of human NCI-H522 cells
DU-145 = experiment: Growth inhibition of human DU145 cells assessed tumor cell growth at 10^-5 M; parameters: scale not given: the % may be the effect or the level left; procedure, shortened: as §1
UACC-62 [4] = experiment: Growth inhibition of human UACC62 cells assessed tumor cell growth at 10^-5 M; parameters: scale not given: the % may be the effect or the level left
Procedure, shortened: (§2)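 Single-dose screen at 10^-5 M across the 60 human tumor cell line panel, run to NCI standards. The value is the percent growth of each cell line in the presence of compound. Compounds active at this dose moved on to five-concentration testing (10^-4 to 10^-8 M).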

M14 = experiment: Growth inhibition of human M14 cells assessed tumor cell growth at 10^-5 M; parameters: scale not given: the % may be the effect or the level left; procedure, shortened: as §1
OVCAR-5 [5] = experiment: Growth inhibition of human OVCAR5 cells
HCT-116 [6] = experiment: Growth inhibition of human HCT116 cells
K562 = experiment: Growth inhibition of human K562 cells
SF-268 = experiment: Growth inhibition of human SF268 cells
OVCAR-3 [7] = experiment: Growth inhibition of human OVCAR3 cells assessed tumor cell growth at 10^-5 M; parameters: scale not given: the % may be the effect or the level left; procedure, shortened: as §1
LOX IMVI = experiment: Growth inhibition of human LOXIMVI cells
786-0 = experiment: Growth inhibition of human 786-0 cells
SK-OV-3 [8] = experiment: Growth inhibition of human SKOV3 cells assessed tumor cell growth at 10^-5 M; parameters: scale not given: the % may be the effect or the level left; procedure, shortened: as §1
KM12 = experiment: Growth inhibition of human KM12 cells assessed tumor cell growth at 10^-5 M; parameters: scale not given: the % may be the effect or the level left; procedure, shortened: as §1
SK-MEL-2 = experiment: Growth inhibition of human SK-MEL-2 cells
OVCAR-3 [9] = experiment: Growth inhibition of human OVCAR3 cells
SR = experiment: Growth inhibition of human SR cells assessed tumor cell growth at 10^-5 M; parameters: scale not given: the % may be the effect or the level left; procedure, shortened: as §2
NCI-H322M = experiment: Growth inhibition of human NCI-H322M cells assessed tumor cell growth at 10^-5 M; parameters: scale not given: the % may be the effect or the level left; procedure, shortened: as §1
HT-29 = experiment: Growth inhibition of human HT-29 cells assessed tumor cell growth at 10^-5 M; parameters: scale not given: the % may be the effect or the level left; procedure, shortened: as §1
SW-620 = experiment: Growth inhibition of human SW620 cells assessed tumor cell growth at 10^-5 M; parameters: scale not given: the % may be the effect or the level left; procedure, shortened: as §2
A549 = experiment: Growth inhibition of human A549 cells
TK-10 [10] = experiment: Growth inhibition of human TK10 cells
MCF7 = experiment: Growth inhibition of human MCF7 cells assessed tumor cell growth at 10^-5 M; parameters: scale not given: the % may be the effect or the level left; procedure, shortened: as §1
HCT-116 [11] = experiment: Growth inhibition of human HCT116 cells assessed tumor cell growth at 10^-5 M; parameters: scale not given: the % may be the effect or the level left; procedure, shortened: as §1
Malme-3M [12] = experiment: Growth inhibition of human MALME-3M cells assessed tumor cell growth at 10^-5 M; parameters: scale not given: the % may be the effect or the level left; procedure, shortened: as §1
SN12C = experiment: Growth inhibition of human SN12C cells
NCI/ADR-RES = experiment: Growth inhibition of human NCI/ADR-RES cells
BT-549 = experiment: Growth inhibition of human BT549 cells assessed tumor cell growth at 10^-5 M; parameters: scale not given: the % may be the effect or the level left; procedure, shortened: as §1
SF-295 = experiment: Growth inhibition of human SF295 cells assessed tumor cell growth at 10^-5 M; parameters: scale not given: the % may be the effect or the level left; procedure, shortened: as §1
[13] = Growth inhibition of human […] cells assessed tumor cell growth at 10^-5 M; parameters: scale not given: the % may be the effect or the level left; procedure, shortened: as §1
HL-60(TB) = experiment: Growth inhibition of human HL-60(TB) cells
HCT-15 = experiment: Growth inhibition of human HCT15 cells
TK-10 [14] = experiment: Growth inhibition of human TK10 cells assessed tumor cell growth at 10^-5 M; parameters: scale not given: the % may be the effect or the level left; procedure, shortened: as §2
U-251 [15] = experiment: Growth inhibition of human U251 cells assessed tumor cell growth at 10^-5 M; parameters: scale not given: the % may be the effect or the level left; procedure, shortened: as §2
UACC-62 [16] = experiment: Growth inhibition of human UACC62 cells
PC-3 = experiment: Growth inhibition of human PC3 cells assessed tumor cell growth at 10^-5 M; parameters: scale not given: the % may be the effect or the level left; procedure, shortened: as §1
SNB-19 = experiment: Growth inhibition of human SNB19 cells assessed tumor cell growth at 10^-5 M; parameters: scale not given: the % may be the effect or the level left; procedure, shortened: as §2
MDA-MB-435 = experiment: Growth inhibition of human MDA-MB-435 cells
SK-MEL-5 = experiment: Growth inhibition of human SK-MEL-5 cells
NCI-H23 = experiment: Growth inhibition of human NCI-H23 cells
SK-OV-3 [17] = experiment: Growth inhibition of human SKOV3 cells
[18] = Growth inhibition of human Hs 578T cells
[19] = read-out: LC50 (the source's name)

Molecule `O=C1/C(=C\c2ccccn2)c2ccccc2N1c1c(Cl)cccc1Cl` has a GI50 (U-251 [1]) of 1.8 µM, a CC50 (U-251 [1]; [19]) of 7.4 µM and an Activity (A498) of 21.33%. The Activity (OVCAR-4) was -7.46%, the Activity (MDA-MB-231) was 15.7% and the GI50 (Malme-3M [2]) was 1.9 µM. The CC50 (Malme-3M [2]; [19]) was 16.9 µM, the GI50 (HOP-62) was 2.3 µM and the CC50 (HOP-62; [19]) was 89.1 µM. For the same molecule, the Activity (MOLT-4) was 3.8%, the GI50 (IGROV-1) was 1.7 µM and the Activity (OVCAR-5 [3]) was 122.39%. It also gave a GI50 (NCI-H522) of 1.6 µM, an LC50 (concentration killing 50% of cells) (NCI-H522) of 7.5 µM and an Activity (DU-145) of -0.09%. For the same molecule, the Activity (UACC-62 [4]) was 24.91%, the Activity (M14) was -43.6% and the GI50 (OVCAR-5 [5]) was 2.4 µM. For the same molecule, the CC50 (OVCAR-5 [5]; [19]) was over 100 µM, the GI50 (HCT-116 [6]) was 1.7 µM and the CC50 (HCT-116 [6]; [19]) was 6.9 µM. For the same molecule, the GI50 (K562) was 3.9 µM, the CC50 (K562; [19]) was over 100 µM and the GI50 (SF-268) was 3.6 µM. It also gave a CC50 (SF-268; [19]) of 40.7 µM, an Activity (OVCAR-3 [7]) of 27.36% and a GI50 (LOX IMVI) of 1.7 µM. For the same molecule, the CC50 (LOX IMVI; [19]) was 6.4 µM, the GI50 (786-0) was 1.9 µM and the CC50 (786-0; [19]) was 6.6 µM. The Activity (SK-OV-3 [8]) was 39.19%, the Activity (KM12) was -2.11% and the GI50 (SK-MEL-2) was 2.3 µM. It also gave a CC50 (SK-MEL-2; [19]) of 24.5 µM, a GI50 (OVCAR-3 [9]) of 1.7 µM and a CC50 (OVCAR-3 [9]; [19]) of 6.9 µM. It also gave an Activity (SR) of -4.3%, an Activity (NCI-H322M) of 61.39% and an Activity (HT-29) of 10.75%. The Activity (SW-620) was -56.9%, the GI50 (A549) was 1.9 µM and the CC50 (A549; [19]) was 43.6 µM. For the same molecule, the GI50 (TK-10 [10]) was 3 µM, the CC50 (TK-10 [10]; [19]) was 50.1 µM and the Activity (MCF7) was -10.81%. The Activity (HCT-116 [11]) was -94.37%, the Activity (Malme-3M [12]) was 67.26% and the GI50 (SN12C) was 2.2 µM. It also gave a CC50 (SN12C; [19]) of 58.8 µM, a GI50 (NCI/ADR-RES) of 3 µM and a CC50 (NCI/ADR-RES; [19]) of over 100 µM. It also gave an Activity (BT-549) of -17.72%, an Activity (SF-295) of 12.33% and an Activity [13] of -12.52%. It also gave a GI50 (HL-60(TB)) of 3.8 µM, a CC50 (HL-60(TB); [19]) of over 100 µM and a GI50 (HCT-15) of 2 µM. For the same molecule, the CC50 (HCT-15; [19]) was 28.8 µM, the Activity (TK-10 [14]) was 52% and the Activity (U-251 [15]) was -2.48%. For the same molecule, the GI50 (UACC-62 [16]) was 1.6 µM, the CC50 (UACC-62 [16]; [19]) was 6.9 µM and the Activity (PC-3) was 31.44%. It also gave an Activity (SNB-19) of 34.85%, a GI50 (MDA-MB-435) of 1.8 µM and a CC50 (MDA-MB-435; [19]) of 61.6 µM. It also gave a GI50 (SK-MEL-5) of 1.6 µM, a CC50 (SK-MEL-5; [19]) of 5.7 µM and a GI50 (NCI-H23) of 3.5 µM. It also gave an LC50 (concentration killing 50% of cells) (NCI-H23) of over 100 µM, a GI50 (SK-OV-3 [17]) of 3.4 µM and a CC50 (SK-OV-3 [17]; [19]) of 74.1 µM. The GI50 [18] was 5.6 µM and the CC50 [18, 19] was over 100 µM.
